Measurements from different studies.
CSNK1D: Casein kinase I isoform delta (CSNK1D, Homo sapiens, UniProt P48730)
PLCD1: 1-phosphatidylinositol 4,5-bisphosphate phosphodiesterase delta-1 (PLCD1, Homo sapiens, UniProt P51178)
FLT3 ITD: Receptor-type tyrosine-protein kinase FLT3 (FLT3, Homo sapiens, UniProt P36888, ITD)
HTR2B: 5-hydroxytryptamine receptor 2B (HTR2B, Homo sapiens, UniProt P41595)
FLT3 D835Y: Receptor-type tyrosine-protein kinase FLT3 (FLT3, Homo sapiens, UniProt P36888, D835Y)

Compound | target | test | endpoint | result
c1ccc(-c2nnc(NCc3ccccn3)o2)cc1 | CSNK1D | binding, SPR | Kd | > 50 µM
C#CCOc1cccc(C(=O)CC(SCc2cccc(Br)c2)C(=O)O)c1 (centres unmarked) | PLCD1 | ligand displacement, FP | Ki | 710 µM
c1cc(CN2CCCNCCNCCCNCC2)ccc1CN1CCCNCCNCCCNCC1 | CSNK1D | binding, SPR | Kd | > 50 µM
CN(C)CCN(C)C(=O)c1ccc(-c2nc3ccc4[nH]ncc4c3c3c2CCCCC3)cc1 | FLT3 ITD | enzyme activity, inhibitor | IC50 | > 1 µM
N#Cc1ccc(O)cc1F | CSNK1D | binding, SPR | Kd | 20 to 50 µM
COc1cc2c3c(c1OC)-c1c(OC)ccc(N4CCOCC4)c1CC3N(C)CC2 (centres unmarked) | HTR2B | ligand displacement, radioligand | Ki | 0.773 µM
CCn1c2ccccc2c2cc(Nc3ccnc(NCCCN4CCOCC4)n3)ccc21 | CSNK1D | binding, SPR | Kd | > 50 µM
Cc1n[nH]c2ccc3nc(-c4ccc(C(=O)NCCN(C)C)cc4F)c4c(c3c12)CCCC4 | FLT3 D835Y | enzyme activity, inhibitor | IC50 | 0.005 µM
CSCC[C@H](NC(C)=O)C(=O)N[C@@H](CC(=O)O)C(=O)N[C@@H](Cc1ccccc1)C(N)=O | Gastrin/cholecystokinin type B receptor (CCKBR, Homo sapiens, UniProt P32239) | β-arrestin recruitment, agonist | EC50 | 18.7 µM
CN(C)CCNC(=O)c1ccc(-c2nc3ccc4[nH]ncc4c3c3c2CCCCC3)c(F)c1 | FLT3 D835Y | enzyme activity, inhibitor | IC50 | 0.007 µM
COc1cccc(C(=O)CC(SCc2ccc(Cl)cc2)C(=O)O)c1 (centres unmarked) | PLCD1 | ligand displacement, FP | Ki | > 1000 µM
COc1cc2c3c(c1OC)-c1c(OC)ccc(-c4ccc(C#N)cc4)c1CC3N(C)CC2 (centres unmarked) | HTR2B | ligand displacement, radioligand | Ki | 0.856 µM
CCOC(=O)c1cc(-c2ccc(OCC)cc2)oc1-c1ccc(Cl)cc1 | PLCD1 | ligand displacement, FP | Ki | > 100 µM
Cc1n[nH]c2ccc3nc(-c4ccc(C(=O)NCCN(C)C)cn4)c4c(c3c12)CCCCC4 | FLT3 ITD | enzyme activity, inhibitor | IC50 | 0.419 µM
COc1cc2c3c(c1OC)-c1c(OC)ccc(O)c1CC3N(C)CC2 (centres unmarked) | HTR2B | ligand displacement, radioligand | Ki | 1.42 µM
Brc1cnc2nccnc2c1 | CSNK1D | binding, SPR | Kd | > 50 µM
CN(C)CCNC(=O)c1ccc(-c2nc3ccc4[nH]ncc4c3c3c2CCCC3)cc1 | Receptor-type tyrosine-protein kinase FLT3 (FLT3, Homo sapiens, UniProt P36888, F691L) | enzyme activity, inhibitor | IC50 | 0.157 µM
COc1ccccc1C(=O)CC(SCc1ccc(Cl)cc1)C(=O)O (centres unmarked) | PLCD1 | ligand displacement, FP | Ki | > 1000 µM
COCCNC(=O)c1ccc(-c2nc3ccc4[nH]ncc4c3c3c2CCCC3)cc1 | FLT3 ITD | enzyme activity, inhibitor | IC50 | 0.664 µM
CN(C)C(=O)c1cc2cnc(Nc3ccc(C(=O)NCCCCCCOc4cccc5c4C(=O)N(C4CCC(=O)NC4=O)C5=O)cc3)nc2n1C1CCCC1 (centres unmarked) | Aurora kinase C (AURKC, Homo sapiens, UniProt Q9UQB9) | binding, competition with immobilised ligand | Kd | < 0.2 µM
COc1cc(C(C)=O)c(F)cc1O | CSNK1D | binding, SPR | Kd | > 50 µM
CCOc1ccc(C(=O)CC(SCc2ccccc2)C(=O)O)cc1 (centres unmarked) | PLCD1 | ligand displacement, FP | Ki | > 1000 µM
CN(C)CCN(C)C(=O)c1ccc(-c2nc3ccc4[nH]ncc4c3c3c2CCCCC3)cn1 | FLT3 ITD | enzyme activity, inhibitor | IC50 | > 1 µM
COc1ccc(C(=O)CC(SCc2ccc(Cl)cc2)C(=O)O)cc1 (centres unmarked) | PLCD1 | ligand displacement, FP | Ki | > 1000 µM
Cc1n[nH]c2ccc3nc(-c4ccc(C(=O)NCCN(C)C)cc4)c4c(c3c12)CCC(F)(F)C4 | FLT3 ITD | enzyme activity, inhibitor | IC50 | 0.355 µM
CCOc1cccc(C(=O)CC(SCc2cccc(Br)c2)C(=O)O)c1 (centres unmarked) | PLCD1 | ligand displacement, FP | Ki | 605 µM
Brc1ccc2nccnc2c1 | CSNK1D | binding, SPR | Kd | > 50 µM
CCOc1cccc(C(=O)CC(SCc2ccc(Cl)cc2)C(=O)O)c1 (centres unmarked) | PLCD1 | ligand displacement, FP | Ki | 474 µM
CNC(=O)c1ccc(OC)c(Br)c1 | CSNK1D | binding, SPR | Kd | > 50 µM
